Calls of active or inactive are those of the source. The calls are words filed in the database; no cut-off is given here.
Columns and labels:
[1] = molecular target: Protease (Human immunodeficiency virus 1) (UniProt Q9YQ12); assay: Inhibition of HIV1 protease at 100 ug/mL
Procedure, shortened: (§1)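 Commercial HIV protease assay kit, with inhibition calculated by a previously reported method. Compounds were screened at 100 µg/mL. IC50 was taken from concentration-dependent inhibition. Acetyl pepstatin served as positive control.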

Protease = Protease (Human immunodeficiency virus 1, UniProt Q9YQ12); assay: Inhibition of HIV1 protease; procedure, shortened: as §1
[2] = tested on: Human immunodeficiency virus 1; assay: Antiviral activity against HIV1 in human MT4 cells assessed as inhibition of viral-induced cytopathic effect at 500 ug/mL; type: functional, organism-based
[3] = tested on: Human immunodeficiency virus 1; assay: Antiviral activity against HIV1 in human MT4 cells assessed as inhibition of viral-induced cytopathic effect at 250 ug/mL; type: functional, organism-based

Protease (Human immunodeficiency virus 1), sequence (Q9YQ12 as listed by the source): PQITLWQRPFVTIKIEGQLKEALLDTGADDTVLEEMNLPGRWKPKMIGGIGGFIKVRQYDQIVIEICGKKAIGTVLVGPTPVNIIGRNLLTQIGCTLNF
Protease, sequence (Q9YQ12 whole entry): as the sequence (Q9YQ12 as listed by the source) above

Compound | inhibition [1] [%] | also measured
C/C1=C/[C@H]2OC(=O)[C@H](C)[C@H]2CC[C@]2(C)O[C@H]1C[C@H]2O | 22 | 
C[C@@H]1C(=O)O[C@@H]2C3=C([C@H]4C(=O)[C@]3(C)[C@@H]3[C@H](O)C5=C([C@H]6OC(=O)[C@@H](C)[C@@H]6CC[C@]5(C)O)[C@@]43C)[C@@](C)(O)CC[C@@H]12 | 22 | 
CC1=C[C@H]2[C@H]3[C@H](C(C)=C4[C@H]5OC(=O)[C@@H](C)[C@@H]5CC[C@](C)(O)[C@@H]43)[C@@]13[C@@H]2[C@@](C)(O)CC[C@H]1[C@H](C)C(=O)O[C@@H]13 | 22 | Activity [3]: Active

Further lines, with some results ahead:

inhibition [1] [%] | Compound | also measured
22 | C=C1[C@@H](O)[C@@H]2[C@H]3[C@H](C(C)=C4[C@H]5OC(=O)[C@@H](C)[C@@H]5CC[C@](C)(O)[C@@H]43)[C@@]13[C@@H]2[C@@](C)(O)CC[C@H]1[C@H](C)C(=O)O[C@@H]13 | 
22 | CC1=C2[C@H]3OC(=O)[C@@H](C)[C@@H]3CC[C@](C)(O)[C@@H]2[C@H]2[C@H]3C(=O)[C@H](C)[C@]4([C@@H]3[C@@](C)(O)CC[C@H]3[C@H](C)C(=O)O[C@@H]34)[C@@H]12 [CARUIFOLIN B] | IC50 (Protease): 293 µM; Activity [2]: Active
22 | CC1=C2[C@H]3OC(=O)[C@H](C)[C@@H]3CC[C@@](C)(O)[C@@H]2[C@H]2[C@H]3C[C@]4(C)O[C@@]5(C)CC[C@H]6[C@H](C)C(=O)O[C@@H]6[C@@]4([C@@H]35)[C@@H]12 | 
22 | CC1=C2[C@H]3OC(=O)[C@@H](C)[C@@H]3CC[C@](C)(O)[C@@H]2[C@H]2[C@H]3C[C@]4(C)O[C@@]5(C)CC[C@H]6[C@H](C)C(=O)O[C@@H]6[C@@]4([C@@H]35)[C@@H]12 | 
22 | CC1=C2[C@H]3OC(=O)[C@@H](C)[C@@H]3CC[C@](C)(O)[C@@H]2[C@H]2[C@@H]3[C@@H]4[C@]5([C@H]6OC(=O)[C@@H](C)[C@@H]6CC[C@]4(C)O[C@@]5(C)[C@H]3O)[C@@H]12 | 
